These results are taken from ChEMBL document CHEMBL1130245, “Syntheses and photodynamic activities of novel trisulfonated zinc phthalocyanine derivatives” (1997).

Molecules are shown by their SMILES.

The nature of test [1]: (§1) Light dose to inactivate 90% of mouse mammary tumor cells (EMT-6) incubated with 1 uM dye for a period of 24 hour. In kind it is functional. Put shortly:
(§2)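 EMT-6 mouse mammary tumor cells, 15 × 10^3 per well, were grown overnight in Waymouth's with 15% FBS and incubated at 37 °C with dye at 1 µM in Waymouth's 1% FBS (1 h for line 1, 24 h for line 2). Cells were rinsed and exposed to 660-700 nm red light at 10 mW cm-2 (1.5-30 J cm-2). MTT read at 595 nm next day; LD90 extrapolated from survival curves; 8 replicates per light dose, ≥3 experiments.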

Test [2] can be described thus: (§3) Light dose to inactivate 90% of mouse mammary tumor cells (EMT-6) incubated with 1 uM dye for a period of 1 hour. In kind it is functional. Put shortly:
as §2

Test [3] relates to Mus musculus. As to the kind of experiment: Medium edema caused with EMT-6 tumor at drug dose 5 umol kg e-1, at light dose 300 J cme-2, and at time period of 24 hr.; ++ = Medium edema. The note with it: tested as the Zn salt or complex. Type of test: functional, organism-based. Put shortly: (§4)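 Male BALB/c mice (18-22 g), depilated; 2 × 10^5 EMT-6 cells implanted intradermally on each hind thigh; used 6-8 days later (tumors 3-5 mm diameter, 2-3 mm thick). Dye in PBS given iv (2-20 µmol kg-1); 24 or 48 h later one tumor illuminated with 650-700 nm xenon-lamp light, the other left as control. Edema scored 24 h post-PDT.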

Test [4] is filed under the species Mus musculus. The test is described as follows: Percent regression with EMT-6 Tumor in BALB/c mice at drug dose 5 umol kg e-1, at light dose 300 J cme-2, and at time period of 24 hr. Type of test: functional. Put shortly: as §4
For test [5], the species on record is Mus musculus. The test is described as follows: Percent necrosis with EMT-6 Tumor in BALB/c mice at drug dose 2 umol kg e-1, at light dose 400 J cme-2, and at time period of 24 hr. In kind it is functional. Put shortly:
as §4

The species entered for test [6] is Mus musculus. The test is described as follows: Percent regression with EMT-6 Tumor in BALB/c mice at drug dose 5 umol kg e-1, at light dose 400 J cme-2, and at time period of 24 hr. In kind it is functional. The gist of the method:
as §4

Test [7] is filed under the species Mus musculus. As to the kind of experiment: Percent regression with EMT-6 Tumor in BALB/c mice at drug dose 5 umol kg e-1, at light dose 400 J cme-2, and at time period of 48 hr. In kind it is functional. The gist of the method: as §4
The species named for test [8] is Mus musculus. As to the kind of experiment: Percent regression with EMT-6 Tumor in BALB/c mice at drug dose 2 umol kg e-1, at light dose 400 J cme-2, and at time period of 24 hr. In kind it is functional. Put shortly: as §4
The species named for test [9] is Mus musculus. As to the kind of experiment: Percent necrosis with EMT-6 Tumor in BALB/c mice at drug dose 5 umol kg e-1, at light dose 300 J cme-2, and at time period of 24 hr. In kind it is functional. The gist of the method:
as §4

The species entered for test [10] is Mus musculus. The test is described as follows: Percent necrosis with EMT-6 Tumor in BALB/c mice at drug dose 5 umol kg e-1, at light dose 400 J cme-2, and at time period of 48 hr. In kind it is functional. Put shortly: as §4
The species entered for test [11] is Mus musculus. As to the kind of experiment: Percent necrosis with EMT-6 Tumor in BALB/c mice at drug dose 5 umol kg e-1, at light dose 400 J cme-2, and at time period of 24 hr. In kind it is functional. Put shortly: as §4
The subject of test [12] is Mus musculus. As to the kind of experiment: Medium edema caused with EMT-6 tumor at drug dose 2 umol kg e-1, at light dose 400 J cme-2, and at time period of 24 hr. Type of test: functional, organism-based. The note with it: tested as the Zn salt or complex. The gist of the method: as §4
Test [13] deals with Mus musculus. As to the kind of experiment: Light […] edema caused with EMT-6 tumor at drug dose 5 umol kg e-1, at light dose 400 J cme-2, and at time period of 24 hr; + = Light edema. As to conditions: tested as the Zn salt or complex. Type of test: functional, organism-based. Put shortly: as §4
The species named for test [14] is Mus musculus. Described as §1. Type of test: functional. The note with it: tested as the Zn salt or complex. Put shortly: as §2
The species named for test [15] is Mus musculus. The description is as §3. Type of test: functional. The note with it: tested as the Zn salt or complex. The gist of the method: as §2
The species entered for test [16] is Mus musculus. As to the kind of experiment: Percent regression with EMT-6 Tumor in BALB/c mice at drug dose 5 umol kg e-1, at light dose 400 J cme-2, and at time period of 24 hr.
The subject of test [17] is Mus musculus. As to the kind of experiment: Medium edema caused with EMT-6 tumor at drug dose 2 umol kg e-1, at light dose 400 J cme-2, and at time period of 24 hr; ++ = Medium edema. As to conditions: tested as the Zn salt or complex. In kind it is functional, organism-based. Put shortly: as §4
Test [18] has as its system Mus musculus. The test is described as follows: Medium edema caused with EMT-6 tumor at drug dose 5 umol kg e-1, at light dose 400 J cme-2, and at time period of 48 hr; ++ = Medium edema. Type of test: functional, organism-based. The note with it: tested as the Zn salt or complex. Put shortly:
as §4

Test [19] concerns Mus musculus. The test is described as follows: Medium edema caused with EMT-6 tumor at drug dose 5 umol kg e-1, at light dose 400 J cme-2, and at time period of 24 hr; ++ = Medium edema. In kind it is functional, organism-based. As to conditions: tested as the Zn salt or complex. Put shortly:
as §4

The species entered for test [20] is Mus musculus. As to the kind of experiment: Percent necrosis with EMT-6 Tumor in BALB/c mice at drug dose 5 uMol kg e-1, at light dose 400 J cme-2, and at time period of 24 hr. Type of test: functional. Put shortly:
as §4

Test [21] relates to Mus musculus. The test is described as follows: Medium edema caused with EMT-6 tumor at drug dose 2 umol kg e-1, at light dose 400 J cme-2, and at time period of 24 hr.; ++ = Medium edema. In kind it is functional, organism-based. As to conditions: tested as the Zn salt or complex. The gist of the method: as §4
Test [22] relates to Mus musculus. As to the kind of experiment: Medium edema caused with EMT-6 tumor at drug dose 5 umol kg e-1, at light dose 400 J cme-2, and at time period of 48 hr.; ++ = Medium edema. The note with it: tested as the Zn salt or complex. Type of test: functional, organism-based. The gist of the method: as §4
[23] abbreviates: tested as the Zn salt or complex.

As to `CC(C)(C)c1ccc2c(c1)-c1nc-2nc2[n-]c(nc3nc(nc4[n-]c(n1)c1cc(S(=O)(=O)O)ccc41)-c1cc(S(=O)(=O)O)ccc1-3)c1cc(S(=O)(=O)O)ccc21.[Zn+2]`, the LD90 in test [1] was 2.5 J cm**-2; in [2], over 30 J cm**-2. The Edema result in the test with Mus musculus [3] and in the test with Mus musculus [12] was “Medium edema” throughout. In addition, the Regression response in the test listed under Mus musculus [4] came to 0%; in the test listed under Mus musculus [6], 90%; in the test filed under Mus musculus [7] it was 37%; in the test listed under Mus musculus [8], 33%. Further, the Necrosis response in the test listed under Mus musculus [5] amounted to 50%; in the test filed under Mus musculus [9], 12%; in the test listed under Mus musculus [10], 37%; in the test filed under Mus musculus [11], 100%.

As to `O=S(=O)(O)c1ccc2c(c1)-c1nc-2nc2[nH]c(nc3nc(nc4[nH]c(n1)c1ccc(S(=O)(=O)O)cc41)-c1nc(-c4ccccc4)c(-c4ccccc4)nc1-3)c1ccc(S(=O)(=O)O)cc21`, the Edema entry with Mus musculus [13] is “Light edema”. Moreover, the results for the LD90 in the test filed under Mus musculus [14] and in the test filed under Mus musculus [15] were 19.5 J cm··-2 and over 30 J cm··-2, respectively. In the test listed under Mus musculus [16] (setting [23]), the Regression response is 0%. In the test filed under Mus musculus [11] (setting [23]), the Necrosis response stood at 25%.

Turning to `CC(C)(C)c1ccc2cc3c(cc2c1)-c1nc-3nc2[n-]c(nc3nc(nc4[n-]c(n1)c1cc(S(=O)(=O)O)ccc41)-c1cc(S(=O)(=O)O)ccc1-3)c1cc(S(=O)(=O)O)ccc21.[Zn+2]`, the LD90 in test [1] is on record as 2.5 J cm**-2; in test [2], 21 J cm**-2. The Regression response in the test filed under Mus musculus [4] was determined as 43%; in the test filed under Mus musculus [6], 86%; in the test listed under Mus musculus [7], 87%; in the test filed under Mus musculus [8], 60%. The Necrosis response worked out at 60% in the test listed under Mus musculus [5], 71% in the test listed under Mus musculus [9], 87% in the test filed under Mus musculus [10] and 100% in the test listed under Mus musculus [11]. For the same compound, the Edema result in the test with Mus musculus [17] and in the test on Mus musculus [18] was “Medium edema” throughout.

`O=S(=O)(O)c1ccc2c(c1)-c1nc-2nc2[n-]c(nc3nc(nc4[n-]c(n1)c1ccc(S(=O)(=O)O)cc41)-c1ccccc1-3)c1ccc(S(=O)(=O)O)cc21.[Zn+2]`: the LD90 is on record as 5 J cm**-2 in [1] and 29 J cm**-2 in test [2]. Further, the Edema entry in the test with Mus musculus [19] is “Medium edema”. Moreover, in the test listed under Mus musculus [16], the Regression response came to 0%. For the same compound, the Necrosis response in the test listed under Mus musculus [11] is given as 12%.

Turning to `O=S(=O)(O)c1ccc2c(c1)-c1nc-2nc2[n-]c(nc3nc(nc4[n-]c(n1)c1ccc(S(=O)(=O)O)cc41)-c1ccc(S(=O)(=O)O)cc1-3)c1ccc(S(=O)(=O)O)cc21.[Zn+2]`, the LD90 in test [1] was 14 J cm**-2; in test [2] it was over 30 J cm**-2. For the same compound, the figures for the Necrosis response in the test filed under Mus musculus [5], in the test listed under Mus musculus [10] and in the test filed under Mus musculus [11] were 12%, 50% and 91%, respectively. Also, the Regression response is 91% in the test listed under Mus musculus [20], 38% in the test listed under Mus musculus [7] and 12% in the test filed under Mus musculus [8]. Also, the Edema entry in the test on Mus musculus [21] and with Mus musculus [22] was “Medium edema” in each case.
